The record followed here is ChEMBL document CHEMBL1127626, “Synthesis and molecular modeling of 1-phenyl-1,2,3,4-tetrahydroisoquinolines and related 5,6,8,9-tetrahydro-13bH-dibenzo[a,h]quinolizines as D1 dopamine antagonists” (J Med Chem, 1994).

Where “and” joins values, the source holds several entries; their conditions need not be identical. Equal values may be shown once.

For assay [1], the target named is T1, D(1A) dopamine receptor (Rattus norvegicus, UniProt P18901). Briefly: Binding affinity against dopamine receptor D1.
T1 sequence (P18901 whole entry): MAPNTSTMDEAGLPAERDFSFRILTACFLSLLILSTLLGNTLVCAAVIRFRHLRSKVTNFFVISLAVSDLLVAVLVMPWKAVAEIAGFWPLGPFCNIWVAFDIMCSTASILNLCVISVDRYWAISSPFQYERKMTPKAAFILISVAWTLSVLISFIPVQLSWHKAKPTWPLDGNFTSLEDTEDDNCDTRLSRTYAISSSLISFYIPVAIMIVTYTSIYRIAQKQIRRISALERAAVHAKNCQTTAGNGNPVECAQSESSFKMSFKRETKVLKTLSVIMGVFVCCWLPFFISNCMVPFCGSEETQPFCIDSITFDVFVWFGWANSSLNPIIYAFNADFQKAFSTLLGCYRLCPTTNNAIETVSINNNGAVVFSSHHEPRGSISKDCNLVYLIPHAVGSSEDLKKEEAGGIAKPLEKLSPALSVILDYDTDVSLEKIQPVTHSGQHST
The target in assay [2] is T1, D(1A) dopamine receptor. In words: Binding affinity towards dopamine receptor D1 using [3H]SCH-23390 was determined in rat striatal membranes. Type of assay: cell membranes, Striatum, Membrane.
Assay [3] deals with T2, D(2) dopamine receptor (Rattus norvegicus, UniProt P61169). Briefly: Binding affinity towards dopamine […] receptor using [3H]spiperone was determined in rat striatal membranes. Type of assay: cell membranes, Striatum, Membrane.
T2 sequence (P61169 whole entry): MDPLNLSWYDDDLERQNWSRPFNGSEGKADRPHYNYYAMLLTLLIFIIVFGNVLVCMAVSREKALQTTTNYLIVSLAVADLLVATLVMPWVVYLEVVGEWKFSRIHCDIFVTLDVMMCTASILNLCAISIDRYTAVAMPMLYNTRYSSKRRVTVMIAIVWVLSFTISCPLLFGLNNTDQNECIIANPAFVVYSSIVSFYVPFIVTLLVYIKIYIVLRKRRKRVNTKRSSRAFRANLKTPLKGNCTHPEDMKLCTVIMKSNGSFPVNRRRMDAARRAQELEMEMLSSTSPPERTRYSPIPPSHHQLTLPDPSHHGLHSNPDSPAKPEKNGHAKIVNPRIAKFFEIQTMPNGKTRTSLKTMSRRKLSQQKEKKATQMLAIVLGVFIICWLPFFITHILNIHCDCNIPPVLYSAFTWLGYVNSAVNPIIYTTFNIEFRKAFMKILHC
Assay [4] deals with T2, D(2) dopamine receptor. Briefly: Binding affinity against dopamine (D2) receptor. The essentials: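 Competition with 0.02 nM [3H]spiperone plus 50 nM ketanserin to mask 5-HT2 sites; chlorpromazine defines nonspecific. 37 °C 15 min, glass-fiber filtration. IC50 from Hill plot linear regression, Ki by Cheng-Prusoff; mean ± SEM.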
Assay [5] has as its target Dopamine receptors; D1 & D2 (Rattus norvegicus) (UniProt P18901+P61169). In words: Selectivity for D1 receptor was determined as the ratio of Ki (D2) to that of Ki (D1). Type of assay: protein assay. The procedure, abridged: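 D2 used 0.02 nM [3H]spiperone with 50 nM ketanserin; D1 used 0.25 nM [3H]SCH23390. IC50 from Hill plot linear regression, converted to Ki via Cheng-Prusoff.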

Usually Ki stands for the equilibrium dissociation constant of an inhibitor or competing ligand from its target. Turning to `CN1CCc2cc(Br)c(O)cc2[C@H]1c1ccccc1`, the Ki was 8.32 nM in assay [1], over 5000 nM in assay [2] and over 5000 nM in assay [3].
Turning to `CN1CCc2cc(Cl)c(O)cc2[C@H]1c1ccccc1`, the figures for the Ki in assay [1] and in assay [4] were 6.61 nM and 19500 nM, respectively. Further, in assay [5], the Ratio was 43.4.
Turning to `CN1CCc2cc(Cl)c(O)cc2[C@@H]1c1ccccc1`, in assay [1], the affinity corresponds to a Ki of 9.12 nM and the “Log Ki” value is reported as -8.04. The Ratio in assay [5] worked out at 206.
In the case of `CN1CCc2cc(Br)c(O)cc2[C@@H]1c1ccccc1`, the Ki is 8.32 nM in assay [1], 1320 nM in assay [4], 8.3 nM in assay [2] and 1300 nM in assay [3]. The Ratio in assay [5] is 157.
For `CN1CCc2cc(O)ccc2[C@H]1c1ccccc1`, the Ki was over 10000 nM in assay [1], over 5000 nM in assay [2] and over 5000 nM in assay [3].
Take `CN1CCc2ccc(O)cc2C1c1ccccc1` (racemic): the Ki in assay [1] was over 10000 nM; in assay [2], over 5000 nM; in assay [3] it was over 5000 nM.
With `CN1CCc2cc(O)c(O)cc2C1c1ccccc1` (racemic), the Ki is 186 nM in assay [1], 295 nM in assay [4], 370 nM in assay [2] and 290 nM in assay [3]. The Ratio in assay [5] turned out to be 1.27.
Take `CN1Cc2cc(Cl)c(O)cc2C(c2ccccc2)C1` (racemic): the Ki in assay [1] is 178 nM and 87.1 nM. The Ratio in assay [5] was determined as 3.
Turning to `CCCN1CCc2cc(Cl)c(O)cc2C1c1ccccc1` (racemic), the results for the Ki in assay [1], in assay [4] and in assay [2] were 178 nM, 1910 nM and 179 nM, respectively. In assay [5], the Ratio came out at 10.6.
With `Oc1cc2c(cc1Cl)CCN1CCc3ccccc3C21` (racemic), the Ki in assay [1] was 417 nM; in assay [2], 830 nM; in assay [3], over 5000 nM.
`CN1Cc2ccccc2C2c3cc(O)c(Br)cc3CCC21` (racemic): the results for the Ki in assay [1], in assay [2] and in assay [3] were 141 nM, 138 nM and over 3000 nM, respectively.
As for `Oc1cc2c(cc1O)C1c3ccccc3CCN1CC2` (racemic), the Ki in assay [1] was 1380 nM; in assay [2] it was 2700 nM; in assay [3] it was over 5000 nM.
Turning to `Oc1cc2c(cc1Cl)CCNC2c1ccccc1` (racemic), the Ki was 141 nM in assay [1], 3720 nM in assay [4] and 743 nM in assay [2]. In assay [5], the Ratio worked out at 35.4.
`Oc1cc2c(cc1Cl)CNCC2c1ccccc1` (racemic) showed a Ki in assay [1] of 282 nM. For the same compound, the Ratio in assay [5] was 6.4.
As to `CN1CCc2cc(Cl)c(O)cc2C1Cc1ccccc1` (racemic), the Ratio in assay [5] is 5.39.
